ChEMBL document CHEMBL3085688, “Thiazole-aminopiperidine hybrid analogues: design and synthesis of novel Mycobacterium tuberculosis GyrB inhibitors” (Eur J Med Chem, 2013)
In brackets after ≈: the same amount, converted by molar mass. Activity calls are given as the source filed them. The calls are words filed in the database; no cut-off is given here.

Target: DNA gyrase subunit A/DNA gyrase subunit B (Mycobacterium tuberculosis (strain ATCC 25618 / H37Rv), UniProt P9WG45+P9WG47)
Assay: Inhibition of Mycobacterium tuberculosis DNA gyrase super coiling activity of relaxed pBR322 using ethidium bromide staining by agarose gel electrophoresis
Settings: not given

Chain of DNA gyrase subunit A/DNA gyrase subunit B (P9WG45 whole entry): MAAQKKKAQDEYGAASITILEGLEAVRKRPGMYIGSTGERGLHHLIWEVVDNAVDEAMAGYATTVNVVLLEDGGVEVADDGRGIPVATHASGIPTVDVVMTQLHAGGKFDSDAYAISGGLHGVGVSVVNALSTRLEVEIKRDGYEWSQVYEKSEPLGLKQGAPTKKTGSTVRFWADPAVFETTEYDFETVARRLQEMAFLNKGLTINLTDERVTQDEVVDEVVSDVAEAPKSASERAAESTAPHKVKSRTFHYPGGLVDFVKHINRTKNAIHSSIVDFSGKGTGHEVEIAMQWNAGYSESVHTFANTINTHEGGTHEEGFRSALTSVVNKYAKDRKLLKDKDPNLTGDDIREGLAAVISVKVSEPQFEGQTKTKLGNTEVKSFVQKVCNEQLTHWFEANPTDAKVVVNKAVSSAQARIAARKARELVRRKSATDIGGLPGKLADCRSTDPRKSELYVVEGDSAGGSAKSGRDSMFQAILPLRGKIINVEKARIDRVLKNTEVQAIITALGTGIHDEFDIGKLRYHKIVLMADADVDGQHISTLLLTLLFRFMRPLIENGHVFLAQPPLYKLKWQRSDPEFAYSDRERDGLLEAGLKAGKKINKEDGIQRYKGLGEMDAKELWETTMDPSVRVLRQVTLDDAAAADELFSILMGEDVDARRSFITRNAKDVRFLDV
Chain of DNA gyrase subunit A/DNA gyrase subunit B (P9WG47 whole entry): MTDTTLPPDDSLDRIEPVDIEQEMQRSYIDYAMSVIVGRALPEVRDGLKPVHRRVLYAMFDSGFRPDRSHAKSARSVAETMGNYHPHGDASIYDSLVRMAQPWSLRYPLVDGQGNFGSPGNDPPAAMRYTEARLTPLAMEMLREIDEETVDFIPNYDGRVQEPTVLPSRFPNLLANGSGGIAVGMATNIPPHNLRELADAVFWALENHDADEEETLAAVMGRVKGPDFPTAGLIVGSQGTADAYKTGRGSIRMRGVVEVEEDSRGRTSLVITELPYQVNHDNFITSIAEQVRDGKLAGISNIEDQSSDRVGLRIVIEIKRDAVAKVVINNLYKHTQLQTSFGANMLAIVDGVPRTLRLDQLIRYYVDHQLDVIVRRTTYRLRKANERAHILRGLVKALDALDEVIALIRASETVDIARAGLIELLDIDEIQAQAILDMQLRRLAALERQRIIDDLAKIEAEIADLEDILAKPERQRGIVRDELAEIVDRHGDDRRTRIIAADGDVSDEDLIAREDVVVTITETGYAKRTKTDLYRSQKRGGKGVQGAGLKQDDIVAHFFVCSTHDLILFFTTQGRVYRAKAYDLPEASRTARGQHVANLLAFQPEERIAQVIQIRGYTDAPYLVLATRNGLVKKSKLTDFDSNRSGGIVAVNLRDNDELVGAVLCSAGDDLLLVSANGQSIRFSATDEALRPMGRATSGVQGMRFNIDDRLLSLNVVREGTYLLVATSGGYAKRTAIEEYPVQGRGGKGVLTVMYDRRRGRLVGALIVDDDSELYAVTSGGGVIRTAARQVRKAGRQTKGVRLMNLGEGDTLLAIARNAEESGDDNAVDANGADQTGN

Compound | IC50 [µM]
CCOC(=O)c1sc(-c2ccccc2)nc1N1CCC(NCc2ccc(F)cc2)CC1 | 27.1

Target: DNA gyrase subunit B (Mycobacterium smegmatis, UniProt P0C559)
Assay: Inhibition of Mycobacterium smegmatis GyrB ATPase activity expressed in Escherichia coli BL21 (DE3) after 2 hrs
Parameters: species or system Mycolicibacterium smegmatis
Settings: not given

Chain of DNA gyrase subunit B (P0C559 whole entry): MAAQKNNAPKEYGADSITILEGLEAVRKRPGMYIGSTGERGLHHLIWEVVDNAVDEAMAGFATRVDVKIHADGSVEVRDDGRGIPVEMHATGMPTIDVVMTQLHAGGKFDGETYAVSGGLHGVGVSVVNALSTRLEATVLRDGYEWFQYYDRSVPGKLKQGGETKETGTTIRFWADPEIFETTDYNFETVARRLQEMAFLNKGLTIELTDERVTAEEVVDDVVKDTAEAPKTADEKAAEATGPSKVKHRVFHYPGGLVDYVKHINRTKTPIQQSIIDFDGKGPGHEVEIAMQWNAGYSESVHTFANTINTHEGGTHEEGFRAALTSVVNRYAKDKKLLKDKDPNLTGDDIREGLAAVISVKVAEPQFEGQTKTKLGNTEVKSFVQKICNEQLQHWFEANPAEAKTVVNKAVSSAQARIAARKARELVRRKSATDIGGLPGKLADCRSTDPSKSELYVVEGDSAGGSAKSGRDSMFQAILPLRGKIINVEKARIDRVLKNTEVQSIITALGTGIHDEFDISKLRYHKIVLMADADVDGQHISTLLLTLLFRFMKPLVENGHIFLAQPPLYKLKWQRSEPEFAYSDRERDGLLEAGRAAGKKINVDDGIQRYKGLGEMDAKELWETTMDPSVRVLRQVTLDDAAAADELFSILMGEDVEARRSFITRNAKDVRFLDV

Compound | IC50 [µM]
CCOC(=O)c1sc(-c2ccccn2)nc1N1CCC(NCc2cccc(C(F)(F)F)c2)CC1 | 29.1
CCOC(=O)c1sc(-c2ccccc2)nc1N1CCC(NCc2cccc(C(F)(F)F)c2)CC1 | 26.9
CCOC(=O)c1sc(-c2ccccc2)nc1N1CCC(NCc2ccc(F)cc2)CC1 | 24
CCOC(=O)c1sc(-c2ccncc2)nc1N1CCC(NCc2ccc(Cl)cc2Cl)CC1 | 27.1

System: Mycobacterium tuberculosis
Assay: Antimycobacterial activity against Mycobacterium tuberculosis H37Rv after 7 days by MABA assay
Type: functional
Settings: 168 h
Procedure, shortened: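 M. tuberculosis H37Rv in 7H9-S medium with OADC, adjusted to McFarland No. 1 and diluted 1:20 for inoculum. Drugs were diluted in 7H9-S at four-fold the highest final concentration, then serially two-fold diluted in plates alongside drug-free growth and sterile controls. Alamar blue microplate read-out.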

Compound | MIC [µM]
CCOC(=O)c1sc(-c2ccncc2)nc1N1CCC(NCc2cccc(C(F)(F)F)c2)CC1 | 51 (≈ 25 µg/mL)
CCOC(=O)c1sc(-c2ccncc2)nc1N1CCC(NCc2ccccc2)CC1 | 59.2 (≈ 25 µg/mL)
CO[C@@H]1[C@@H](OC(N)=O)[C@@H](O)[C@H](Oc2ccc3c(O)c(NC(=O)c4ccc(O)c(CC=C(C)C)c4)c(=O)oc3c2C)OC1(C)C [NOVOBIOCIN] | > 200
CCOC(=O)c1sc(-c2ccccn2)nc1N1CCC(NCc2ccc(F)cc2)CC1 | 28.4 (≈ 12.5 µg/mL)
CCOC(=O)c1sc(-c2ccccn2)nc1N1CCC(NCc2ccc(Cl)cc2Cl)CC1 | 50.9 (≈ 25 µg/mL)
CCOC(=O)c1sc(-c2ccccn2)nc1N1CCC(NCc2ccc(C(F)(F)F)cc2)CC1 | 51 (≈ 25 µg/mL)
CCOC(=O)c1sc(-c2ccncc2)nc1N1CCC(NCc2ccc(Cl)c(Cl)c2)CC1 | 102 (≈ 50 µg/mL)
CCOC(=O)c1sc(-c2ccncc2)nc1N1CCC(NCc2ccc(OC)cc2)CC1 | 110 (≈ 50 µg/mL)
CCOC(=O)c1sc(-c2ccccc2)nc1N1CCC(NCc2ccc(OC)cc2)CC1 | > 111
CCOC(=O)c1sc(-c2ccncc2)nc1N1CCC(NCc2ccc(C(F)(F)F)cc2)CC1 | 102 (≈ 50 µg/mL)
CCOC(=O)c1sc(-c2ccccn2)nc1N1CCC(NCc2cccc(C(F)(F)F)c2)CC1 | 25.5 (≈ 12.5 µg/mL)
CCOC(=O)c1sc(-c2ccccn2)nc1N1CCC(NCc2ccc(Cl)c(Cl)c2)CC1 | > 102
CCOC(=O)c1sc(-c2ccccc2)nc1N1CCC(NCc2ccc(Cl)c(Cl)c2)CC1 | > 102
CCOC(=O)c1sc(-c2ccccc2)nc1N1CCC(NCc2ccccc2)CC1 | 119 (≈ 50 µg/mL)
CCOC(=O)c1sc(-c2ccncc2)nc1N1CCC(NCc2ccc(OCc3ccccc3)cc2)CC1 | 47.3 (≈ 25 µg/mL)
CCOC(=O)c1sc(-c2ccccc2)nc1N1CCC(NCc2ccc(C(F)(F)F)cc2)CC1 | 102 (≈ 50 µg/mL)
CCOC(=O)c1sc(-c2ccccc2)nc1N1CCC(NCc2cccc(C(F)(F)F)c2)CC1 | 102 (≈ 50 µg/mL)
CCOC(=O)c1sc(-c2ccncc2)nc1N1CCC(NCc2ccc(F)cc2)CC1 | 56.8 (≈ 25 µg/mL)
CCOC(=O)c1sc(-c2ccccn2)nc1N1CCC(NCc2ccccc2)CC1 | 59.2 (≈ 25 µg/mL)
CCOC(=O)c1sc(-c2ccccc2)nc1N1CCC(NCc2ccc(Cl)cc2Cl)CC1 | 51 (≈ 25 µg/mL)
CCOC(=O)c1sc(-c2ccccn2)nc1N1CCC(NCc2ccc(OCc3ccccc3)cc2)CC1 | 47.3 (≈ 25 µg/mL)
CCOC(=O)c1sc(-c2ccccc2)nc1N1CCC(NCc2ccc(OCc3ccccc3)cc2)CC1 | 47.4 (≈ 25 µg/mL)
CCOC(=O)c1sc(-c2ccccn2)nc1N1CCC(NCc2ccc(OC)cc2)CC1 | 55.2 (≈ 25 µg/mL)
CCOC(=O)c1sc(-c2ccccc2)nc1N1CCC(NCc2ccc(F)cc2)CC1 | 28.4 (≈ 12.5 µg/mL)
CCOC(=O)c1sc(-c2ccncc2)nc1N1CCC(NCc2ccc(Cl)cc2Cl)CC1 | 25.4 (≈ 12.5 µg/mL)

System: not listed separately
Assay: Cytotoxicity against mouse RAW264.7 cells at 50 uM after 72 hrs by MTT assay
Type: cell-based
Settings: read-out: INH
Procedure, shortened: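 RAW 264.7 cells were exposed to compounds for 72 h. Viability was scored by cellular MTT conversion to formazan.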

Compound | cytotoxicity at 72 h, 50 µM [%]
CCOC(=O)c1sc(-c2ccncc2)nc1N1CCC(NCc2cccc(C(F)(F)F)c2)CC1 | 14.3
CCOC(=O)c1sc(-c2ccncc2)nc1N1CCC(NCc2ccccc2)CC1 | 10.8
CCOC(=O)c1sc(-c2ccccn2)nc1N1CCC(NCc2ccc(F)cc2)CC1 | 12.6
CCOC(=O)c1sc(-c2ccccn2)nc1N1CCC(NCc2ccc(Cl)cc2Cl)CC1 | 18.6
CCOC(=O)c1sc(-c2ccccn2)nc1N1CCC(NCc2ccc(C(F)(F)F)cc2)CC1 | 14.6
CCOC(=O)c1sc(-c2ccncc2)nc1N1CCC(NCc2ccc(Cl)c(Cl)c2)CC1 | 32.2
CCOC(=O)c1sc(-c2ccncc2)nc1N1CCC(NCc2ccc(OC)cc2)CC1 | 16.1
CCOC(=O)c1sc(-c2ccccc2)nc1N1CCC(NCc2ccc(OC)cc2)CC1 | 8.4
CCOC(=O)c1sc(-c2ccncc2)nc1N1CCC(NCc2ccc(C(F)(F)F)cc2)CC1 | 18.1
CCOC(=O)c1sc(-c2ccccn2)nc1N1CCC(NCc2cccc(C(F)(F)F)c2)CC1 | 19.2
CCOC(=O)c1sc(-c2ccccn2)nc1N1CCC(NCc2ccc(Cl)c(Cl)c2)CC1 | 30.1
CCOC(=O)c1sc(-c2ccccc2)nc1N1CCC(NCc2ccc(Cl)c(Cl)c2)CC1 | 18.1
CCOC(=O)c1sc(-c2ccccc2)nc1N1CCC(NCc2ccccc2)CC1 | 11.7
CCOC(=O)c1sc(-c2ccncc2)nc1N1CCC(NCc2ccc(OCc3ccccc3)cc2)CC1 | 8.04
CCOC(=O)c1sc(-c2ccccc2)nc1N1CCC(NCc2ccc(C(F)(F)F)cc2)CC1 | 22.7
CCOC(=O)c1sc(-c2ccccc2)nc1N1CCC(NCc2cccc(C(F)(F)F)c2)CC1 | 28.1
CCOC(=O)c1sc(-c2ccncc2)nc1N1CCC(NCc2ccc(F)cc2)CC1 | 17.4
CCOC(=O)c1sc(-c2ccccn2)nc1N1CCC(NCc2ccccc2)CC1 | 14.6
CCOC(=O)c1sc(-c2ccccc2)nc1N1CCC(NCc2ccc(Cl)cc2Cl)CC1 | 9.43
CCOC(=O)c1sc(-c2ccccn2)nc1N1CCC(NCc2ccc(OCc3ccccc3)cc2)CC1 | 12.8
CCOC(=O)c1sc(-c2ccccc2)nc1N1CCC(NCc2ccc(OCc3ccccc3)cc2)CC1 | 18.4
CCOC(=O)c1sc(-c2ccccn2)nc1N1CCC(NCc2ccc(OC)cc2)CC1 | 4.62
CCOC(=O)c1sc(-c2ccccc2)nc1N1CCC(NCc2ccc(F)cc2)CC1 | 6.23
CCOC(=O)c1sc(-c2ccncc2)nc1N1CCC(NCc2ccc(Cl)cc2Cl)CC1 | 18.4

System: Escherichia coli
Assay: Inhibition of Escherichia coli DNA gyrase
Settings: not given

Compound | inhibition
CO[C@@H]1[C@@H](OC(N)=O)[C@@H](O)[C@H](Oc2ccc3c(O)c(NC(=O)c4ccc(O)c(CC=C(C)C)c4)c(=O)oc3c2C)OC1(C)C [NOVOBIOCIN] | inactive
CCOC(=O)c1sc(-c2ccccc2)nc1N1CCC(NCc2ccc(F)cc2)CC1 | inactive

System: Staphylococcus aureus
Assay: Inhibition of Staphylococcus aureus GyrB
Settings: not given

Compound | inhibition
CO[C@@H]1[C@@H](OC(N)=O)[C@@H](O)[C@H](Oc2ccc3c(O)c(NC(=O)c4ccc(O)c(CC=C(C)C)c4)c(=O)oc3c2C)OC1(C)C [NOVOBIOCIN] | inactive
CCOC(=O)c1sc(-c2ccccn2)nc1N1CCC(NCc2cccc(C(F)(F)F)c2)CC1 | inactive
CCOC(=O)c1sc(-c2ccccc2)nc1N1CCC(NCc2cccc(C(F)(F)F)c2)CC1 | inactive
CCOC(=O)c1sc(-c2ccccc2)nc1N1CCC(NCc2ccc(F)cc2)CC1 | inactive
CCOC(=O)c1sc(-c2ccncc2)nc1N1CCC(NCc2ccc(Cl)cc2Cl)CC1 | inactive
